These results are taken from ChEMBL document CHEMBL5214934, “A simplified analog of debromoaplysiatoxin lacking the B-ring of spiroketal moiety retains protein kinase C-binding and antiproliferative activities” (Bioorg Med Chem, 2022).

One test concerns HCC 2998. Description: Antiproliferative activity against human HCC 2998 cells after 48 hrs by SRB assay. In kind it is functional. The conditions noted are these: HCC 2998, read-out: pGI50 (converted). Put shortly:
(§1)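 Part of a 39-line human cancer cell panel. Cells plated in RPMI 1640 with 5% FBS and left to attach overnight, then exposed to compound at 10^-8 to 10^-4 M for 48 h. Growth measured by sulforhodamine B staining, absorbance at 525 nm, with a time-0 reading. % growth calculated against control from duplicate points. GI50 is the concentration giving 50% growth inhibition versus untreated control.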

In test [1] the target is Protein kinase C alpha type (Homo sapiens, UniProt P17252). Description: Inhibition of [3H]-PDBu binding to PKCalpha C1A domain (unknown origin) by competitive binding assay. Put shortly:
(§2)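 Synthetic PKCα-C1A (40 nM) or PKCδ-C1B (13.8 nM) peptide in 50 mM Tris-maleate (pH 7.4 at 4 °C). Mixture contained 20 nM [3H]PDBu (13.92 Ci/mmol), 50 µg/mL dioleoylphosphatidylserine, 3 mg/mL bovine γ-globulin and graded ligand. IC50 by logit analysis; Ki by Goldstein–Barrett equation from IC50 and [3H]PDBu Kd. Two independent experiments, triplicates each; log-scale mean with 95% CI.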

Test [2] has as its target Protein kinase C delta type (Homo sapiens, UniProt Q05655). The test can be described thus: Inhibition of [3H]-PDBu binding to PKCdelta C1B domain (unknown origin) by competitive binding assay. In outline: as §2
A further test deals with DMS-273. Description: Antiproliferative activity against human DMS-273 cells after 48 hrs by SRB assay. In kind it is functional. The settings on record: DMS-273, read-out: pGI50 (converted). Put shortly:
as §1
In general terms: In SRB staining, fixed cells bind dye roughly in proportion to their protein.

Test [3] in a line: Antiproliferative activity against human HBC4 cells after 48 hrs by SRB assay. Format: functional. The settings on record: HBC4, read-out: pGI50 (converted). In outline: as §1
In the next test the test system is St-4. Description: Antiproliferative activity against human St-4 cells after 48 hrs by SRB assay. In kind it is functional. The conditions noted are these: St-4, read-out: pGI50 (converted). In outline:
as §1

For the next test, the species on record is Homo sapiens. Description: Ratio Ki for inhibition of [3H]-PDBu binding to PKCalpha C1A domain (unknown origin) to Ki for inhibition of [3H]-PDBu binding to PKCdelta C1B domain (unknown origin).
A further test deals with MDA-MB-231. The test can be described thus: Antiproliferative activity against human MDA-MB-231 cells after 48 hrs by SRB assay. Format: functional. The conditions noted are these: MDA-MB-231, read-out: pGI50 (converted). Put shortly:
as §1

A further test concerns NCI-H460. The test can be described thus: Antiproliferative activity against human NCI-H460 cells after 48 hrs by SRB assay. In kind it is functional. In outline: as §1
For a further test, the system named is OVCAR-5. The test can be described thus: Antiproliferative activity against human OVCAR-5 cells after 48 hrs by SRB assay. In kind it is functional. The settings on record: OVCAR-5, read-out: pGI50 (converted). In outline:
as §1

In another test the test system is A549. Description: Antiproliferative activity against human A549 cells after 48 hrs by SRB assay. In kind it is functional. The settings on record: A549, read-out: pGI50 (converted). Put shortly: as §1
The next test deals with MKN-45. The test can be described thus: Antiproliferative activity against human MKN-45 cells after 48 hrs by SRB assay. Format: functional. Put shortly:
as §1

Another test relates to SF-295. Description: Antiproliferative activity against human SF-295 cells after 48 hrs by SRB assay. Format: functional. The conditions noted are these: SF-295, read-out: pGI50 (converted). In outline: as §1

SMILES strings stand for the structures. Active and inactive are the calls of the source. The rule behind the calls is not given here.

Protein kinase C delta type, sequence (Q05655 whole entry, the tested form may be a part): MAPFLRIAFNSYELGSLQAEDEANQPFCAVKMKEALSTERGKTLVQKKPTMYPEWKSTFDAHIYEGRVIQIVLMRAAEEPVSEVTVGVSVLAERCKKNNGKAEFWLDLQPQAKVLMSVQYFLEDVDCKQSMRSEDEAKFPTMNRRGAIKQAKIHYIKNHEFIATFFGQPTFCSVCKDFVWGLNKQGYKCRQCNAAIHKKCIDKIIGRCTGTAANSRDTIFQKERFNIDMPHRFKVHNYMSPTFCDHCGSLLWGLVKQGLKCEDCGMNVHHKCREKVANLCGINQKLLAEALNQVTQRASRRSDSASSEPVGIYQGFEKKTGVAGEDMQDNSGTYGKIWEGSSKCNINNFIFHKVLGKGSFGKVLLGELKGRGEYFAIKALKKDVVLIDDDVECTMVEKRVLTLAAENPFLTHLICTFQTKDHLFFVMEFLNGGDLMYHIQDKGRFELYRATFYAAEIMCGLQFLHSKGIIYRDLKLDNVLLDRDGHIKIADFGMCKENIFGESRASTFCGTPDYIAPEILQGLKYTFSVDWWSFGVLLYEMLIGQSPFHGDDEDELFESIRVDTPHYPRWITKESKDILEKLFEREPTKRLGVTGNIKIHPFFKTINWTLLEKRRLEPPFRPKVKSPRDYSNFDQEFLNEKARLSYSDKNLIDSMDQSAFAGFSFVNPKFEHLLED

With `CC1(C)CC[C@@H]2CC(=O)O[C@@H](CO)CC(=O)O[C@H](CCCCCCc3ccccc3)C[C@@H]1O2`, the GI50 in the test on HCC 2998 is < 10 µM; with DMS-273 it was < 10 µM; in [3] it was < 10 µM; in the test on St-4, < 10 µM; in the test on MDA-MB-231, < 10 µM; in the test with NCI-H460 (NCI-H460, read-out: pGI50 (converted)) it was < 10 µM. The GI50 in the test on OVCAR-5 is < 10 µM; in the test with A549 it was < 10 µM; with MKN-45 (MKN-45, read-out: pGI50 (converted)), < 10 µM; with SF-295 it was < 10 µM. Also, the inhibition constant (Ki) (usually the dissociation constant of the complex between target and ligand, obtained from inhibition or displacement) in test [1] came out at 0.088 µM; in test [2], 0.017 µM. Moreover, in the test filed under Homo sapiens, the Ratio Ki came out at 5.2.
In the case of `CC(C)[C@@]12C[C@@H](C[C@@H](CCCCc3ccccc3)O1)OC(=O)C[C@H](CO)OC(=O)CCO2`, the inhibition constant Ki in [1] is 0.1 µM; in test [2], 0.13 µM. In addition, in the test filed under Homo sapiens, the Ratio Ki is 0.8. The result with NCI-H460 and in the test with MKN-45 was Active.
With `CC1(C)CC[C@@H]2CC(=O)O[C@@H](CO)CC(=O)O[C@@H]3C[C@@H](CCCCc4ccccc4)O[C@@]1(C3)O2`, the Ratio Ki in the test filed under Homo sapiens was 12.
